# RBBP9 inh – human RBBP9 hydrolase inhibition; inhibition, % at 7.94 µM; actives 0.2% (n = 220,000); O75884; recombinant RBBP9, FP-Rh probe fluorescence polarization;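 active = inhibition above the campaign mean of all tested compounds plus 3 SD, cut at about 14% in these data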;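 also: plate controls were DMSO wells with RBBP9 for no effect and wells lacking RBBP9 protein for full effect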
# Target sequence (O75884 whole entry, looked up): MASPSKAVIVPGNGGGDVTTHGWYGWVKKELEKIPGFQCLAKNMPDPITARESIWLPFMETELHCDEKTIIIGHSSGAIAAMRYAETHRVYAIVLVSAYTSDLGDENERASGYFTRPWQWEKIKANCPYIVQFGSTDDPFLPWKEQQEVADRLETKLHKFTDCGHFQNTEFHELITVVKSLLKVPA
#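 Assay system: recombinant human RBBP9; Reagent: Serine-hydrolase probe FP-Rh, 375 nM pre-mixing; Doses: 7.94 µM single dose, 0.794% DMSO; Incubation: 30 min then 45 min, 25 °C; Detection: fluorescence polarization (mP), excitation 525 nm, emission 598 nm; Evaluation: percent inhibition from mP, scaled between DMSO and no-protein wells.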
# pPAFAH inh – pPAFAH (human) enzyme inhibition; recombinant pPAFAH, FP-rhodamine probe fluorescence polarization; inhibition, % at 3.39 µM; actives 1.5% (n = 330,000); Q13093; AID 463082;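 active = inhibition above the mean inhibition across the screen plus 3 SD, cut at about 25% in these data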;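 also: inhibitors block binding of the rhodamine activity-based probe so polarization drops; 0% = enzyme with DMSO and 100% = wells lacking pPAFAH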
# PAFAH2 inh – PAFAH2 (human) inhibition; Q99487; recombinant PAFAH2, FP-rhodamine activity probe, fluorescence polarization; inhibition, % at 3.39 µM; actives 0.99% (n = 340,000); AID 492956;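 active = inhibition above the mean over all tested compounds plus 3 SD, cut at about 30% in these data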;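 also: inhibitors block probe labeling of enzyme so polarization drops; 0% = enzyme with DMSO and 100% = wells lacking PAFAH2 protein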
# PAFAH1B3 inh – PAFAH1B3 (human) inhibition. AID 492972. actives 0.28% (n = 340,000). Q15102. inhibition, % at 3.39 µM. recombinant PAFAH1B3, FP-rhodamine probe, fluorescence polarization;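 active = inhibition above the screen-wide average of all tested compounds plus 3 SD, cut at about 25% in these data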;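 also: 0% = enzyme with DMSO only and 100% = wells lacking PAFAH1B3 protein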
# Target sequence (Q15102 whole entry, looked up): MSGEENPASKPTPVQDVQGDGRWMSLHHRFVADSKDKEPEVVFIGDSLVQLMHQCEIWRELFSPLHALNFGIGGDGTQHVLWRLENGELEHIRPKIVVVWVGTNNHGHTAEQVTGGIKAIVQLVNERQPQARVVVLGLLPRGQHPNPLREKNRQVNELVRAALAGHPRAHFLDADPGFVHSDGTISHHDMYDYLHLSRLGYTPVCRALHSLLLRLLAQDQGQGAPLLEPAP
# PAFAH1B2 FP inh – inhibitors of human PAFAH1B2 | recombinant PAFAH1B2, FP-rhodamine activity probe, fluorescence polarization | inhibition, % at 3.39 µM | actives 1.2% (n = 340,000);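 active = inhibition above the mean of all tested compounds plus 3 SD, cut at about 24% in these data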;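 also: 0% = enzyme with DMSO and 100% = wells lacking PAFAH1B2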
# PAFAH2 FP conf – PAFAH2 (human) inhibition, confirmed | shares compounds with PAFAH2 inh | recombinant PAFAH2, FP-rhodamine activity probe, fluorescence polarization | inhibition, % at 3.39 µM | actives 65% (n = 2,300) | AID 493030;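 active = mean inhibition over three repeats above a set limit taken from the earlier primary screen, cut at about 30% in these data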;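 also: inhibitor blocks binding of rhodamine activity probe so polarization falls; 0% = enzyme with DMSO and 100% = wells lacking PAFAH2 protein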
# The depositor's hits bear a star; . = no result shown. Most compounds without a hit are left out; they make up all but 2.7% or so of the library.
SMILES,RBBP9 inh,pPAFAH inh,PAFAH2 inh,PAFAH1B3 inh,PAFAH1B2 FP inh,PAFAH2 FP conf
O=C(c1cnn2c(C(F)(F)F)cc(-c3ccccc3)nc12)N1CCCc2ccccc21,-5,6,39*,-1,2,39*
O=C(COC(=O)c1ccc2ncsc2c1)NCc1ccc(Cl)cc1,.,1,39*,2,5,25
COc1ccc(C(=O)O/N=C(\N)Cc2ccc(Cl)cc2)cc1OC,-5,3,74*,3,4,78*
C(=N\Nc1nc(N2CCCCC2)nc(N2CCCCC2)n1)/c1c[nH]c2ccccc12,-6,10,-2,6,2,.
NC(=O)NC(=O)COC(=O)/C=C/c1cccc(Br)c1,-1,-2,1,-2,1,.
O=C(c1cc(-c2ccccc2Cl)on1)N1CCN(C(=O)c2ccco2)CC1,-6,9,43*,2,5,35*
CC(C)c1cccc(C(C)C)c1NC(=O)COC(=O)C1=COCCO1,-5,-1,68*,6,6,57*
CN(C(=O)c1ccccc1C(=O)OCC(=O)Nc1cccc(Br)c1)c1ccccc1,.,2,76*,-4,-2,76*
O=C(OCCCC(=O)N1CCOCC1)c1ccccc1,-4,-2,11,3,0,.
O=C(Cc1cccs1)NCc1ccccc1,-3,-2,12,2,-2,.
N/C(=N\O)c1ccc(N2CCN(c3ncccc3C(F)(F)F)CC2)nc1,1,5,-3,3,0,.
O=C(Nc1cc(Cl)ccc1Oc1ccccc1)c1ccccc1F,-8,8,15,2,-2,.
COc1ccc(C(=O)O/N=C(\N)Cc2ccc(Cl)c(Cl)c2)cc1OC,-11,9,90*,-3,-6,82*
O=C(COC(=O)c1ccc(NC(=O)C2CC=CCC2C(=O)O)cc1)c1ccccc1 (stereo not given),.,-1,31*,7,8,31*
COCC(CN1CCN(C2=NS(=O)(=O)c3ccccc32)CC1)OC(=O)c1ccccc1 (stereo not given),.,6,-8,7,5,.
O=C(CCNS(=O)(=O)c1ccc(Br)s1)Nc1ccc(Cl)cc1,6,-7,-2,0,18,.
C=CCn1c(C)cc(C(=O)COC(=O)c2ccc(N)c([N+](=O)[O-])c2)c1C,-8,6,81*,-1,3,80*
COc1ccccc1C1C2=C(CC(C)(C)CC2=O)Nc2nnnn21 (stereo not given),-6,-1,3,7,-4,.
Cc1nn(C)c(C(=O)NN)c1Cl,1,2,.,.,.,.
COC(=O)c1sc2nc(C)cc(C)c2c1N,0,3,0,6,2,.
Cc1c(Cl)cccc1NC(=O)COC(=O)C12CC3CC(CC(O)(C3)C1)C2,.,-2,43*,4,-1,16
O=C1c2ccccc2[C@@H]2C[C@@H](O)[C@H](Nc3cccc(C(F)(F)F)c3)CCN12,.,23,40*,11,5,30*
Cc1nc2ccc(S(=O)(=O)NCC(=O)NCc3ccc4c(c3)OCO4)cc2s1,0,6,13,4,6,.
Cc1c(Cl)cnc(NC(=O)COC(=O)C2CC2)c1Cl,.,18,44*,6,5,28
CC(O)[C@H]1CNC(=O)C(=O)N1CC(C)(C)C (stereo not given in full),.,4,9,6,-2,.
SMILES,RBBP9 inh,pPAFAH inh,PAFAH2 inh,PAFAH1B3 inh,PAFAH1B2 FP inh,PAFAH2 FP conf
CC(C)(C)NC(=O)COC(=O)c1ccc(Cl)nc1,-4,6,2,-1,-3,.
CC(=O)c1c(C)[nH]c(C(=O)OCC(=O)N2CCc3ccccc3C2)c1C,.,0,30*,9,3,22
Cc1ccc(C(=O)OCC(=O)Nc2ncc(C(F)(F)F)cc2Cl)cc1NC(=O)c1ccco1,-10,0,36*,4,-2,27
O=C(COc1ccc(S(=O)(=O)N2CCOCC2)cc1)NCc1ccccn1,.,0,2,-4,-1,.
Cc1cc(C)c(S(=O)(=O)c2ccccc2)c(N(C)C)n1,1,3,1,1,1,.
Cc1ccc(S(=O)(=O)NCCC(=O)NCCc2ccccc2)cc1,.,.,3,4,20,.
CCN(CC)c1ccc(C(=O)Nc2cccc(F)c2)cc1,-1,15,38*,1,3,42*
CCOCCOC(=O)NCCCCCCNC(=O)OCCOCC,-6,3,60*,9,1,47*
Cc1ccc(S(=O)(=O)N2CCN(C(=O)c3ccco3)CC2)c(C)c1,.,-4,1,5,-2,.
CCCN(CCC)C(=O)C[n+]1cccc(/C=N/O)c1,-7,4,0,4,5,.
CC(C)[C@H]1CC[C@@H](C)C(C(=O)c2ccccc2)C1=O (stereo not given in full),-2,-3,1,0,7,.
COc1cc(OC)c(C(=O)OCC(=O)NCC2CCCCC2)cc1OC,.,.,51*,-5,1,43*
Cc1noc(C)c1COc1ccc(C(=O)OCC(=O)Nc2ccc3c(c2)OCO3)cc1,-10,15,80*,3,0,86*
Cc1ccsc1C(=O)OCC(=O)Nc1c(Cl)cccc1C(F)(F)F,-7,15,31*,1,4,30*
COc1ccc(OC)c(/C=C/C(=O)OCC(=O)NCc2ccco2)c1,.,0,40*,7,1,28
Cc1ccc(C(=O)COC(=O)c2cccs2)cc1,-13,2,30*,9,2,21
O=C(O)COc1ccccc1/C=C1\SC(=S)N(/N=C/c2ccccc2O)C1=O,-5,2,42*,14,4,32*
CC(=O)Nc1ccc(C(=O)OCC(=O)c2ccc(F)cc2)cc1,-3,-9,38*,5,5,36*
Cc1cc(C)c(NC(=O)COC(=O)/C=C/c2cccs2)c(C)c1,-11,3,35*,-12,3,31*
CC1CC1C(=O)OCC(=O)Nc1cc(S(=O)(=O)N2CCCCC2)ccc1Cl (stereo not given),.,8,72*,7,7,60*
COc1cc(N)c(Cl)cc1C(=O)OCC(=O)N1CCc2ccccc21,.,2,33*,0,3,18
CCOc1ccccc1C(=O)OCC(=O)NCC1CCCCC1,.,13,44*,9,-1,48*
COc1cc(/C=N/NC(=S)Nc2cccc(Cl)c2C)ccc1OCC(=O)N1CC(C)OC(C)C1 (stereo not given),-7,17,-3,0,-1,.
Cc1cc(=O)oc2c3c(cc(OCC(=O)NCCCn4ccnc4)c12)OC(C)(C)CC3,.,11,20,3,8,.
Cc1ccc(C(=O)C(C)OC(=O)CN2C(=O)NC3(CCCC3)C2=O)cc1 (stereo not given),.,1,-2,8,0,.
